We go through one compound from ChEMBL document CHEMBL4321805, “A Conformational Restriction Strategy for the Identification of a Highly Selective Pyrimido-pyrrolo-oxazine mTOR Inhibitor” (J Med Chem, 2019).

One data set deals with T1, Cytochrome P450 1A2 (Homo sapiens, UniProt P05177).
T1 sequence (P05177 whole entry): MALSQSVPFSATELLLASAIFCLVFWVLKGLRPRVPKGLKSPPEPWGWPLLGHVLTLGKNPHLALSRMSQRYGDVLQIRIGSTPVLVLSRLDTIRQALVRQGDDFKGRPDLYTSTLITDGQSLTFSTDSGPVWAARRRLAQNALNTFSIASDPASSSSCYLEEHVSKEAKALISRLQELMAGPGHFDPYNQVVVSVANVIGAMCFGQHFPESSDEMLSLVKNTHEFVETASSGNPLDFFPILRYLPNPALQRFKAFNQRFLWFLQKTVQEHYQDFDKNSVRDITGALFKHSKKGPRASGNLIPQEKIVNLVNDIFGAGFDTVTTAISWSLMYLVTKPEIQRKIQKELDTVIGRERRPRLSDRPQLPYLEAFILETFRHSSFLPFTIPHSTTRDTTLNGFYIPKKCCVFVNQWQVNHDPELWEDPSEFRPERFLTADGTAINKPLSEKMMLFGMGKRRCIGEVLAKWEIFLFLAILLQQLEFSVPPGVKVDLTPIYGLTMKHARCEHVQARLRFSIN
In words: Drug level treated with 5-((R)-4-((R)-3-Methylmorpholino)-5a,6,8,9-tetrahydro-5H-pyrimido[5',4':4,5]pyrrolo[2,1-c][1,4]oxazin-2-yl)pyrimidin-2-amine assessed as recombinant human CYP1A2-mediated compound formation incubated for 60 mins by LC/MS analysis. The format is ADME. The following applies: recombinant enzyme, 1 h. Put shortly: (§1)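 Human recombinant CYP1A1 or CYP1A2 Supersomes (25 pmol/mL) incubated with compound at 1 μM (0.25% DMSO) plus NADP+-regenerating cofactors at 37 °C for 60 min. Reaction stopped with ACN containing internal standard. Parent and metabolites expressed as percentage of total peak areas.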

A further data set has as its target T2, Cytochrome P450 1A1 (Homo sapiens, UniProt P04798).
T2 sequence (P04798 whole entry): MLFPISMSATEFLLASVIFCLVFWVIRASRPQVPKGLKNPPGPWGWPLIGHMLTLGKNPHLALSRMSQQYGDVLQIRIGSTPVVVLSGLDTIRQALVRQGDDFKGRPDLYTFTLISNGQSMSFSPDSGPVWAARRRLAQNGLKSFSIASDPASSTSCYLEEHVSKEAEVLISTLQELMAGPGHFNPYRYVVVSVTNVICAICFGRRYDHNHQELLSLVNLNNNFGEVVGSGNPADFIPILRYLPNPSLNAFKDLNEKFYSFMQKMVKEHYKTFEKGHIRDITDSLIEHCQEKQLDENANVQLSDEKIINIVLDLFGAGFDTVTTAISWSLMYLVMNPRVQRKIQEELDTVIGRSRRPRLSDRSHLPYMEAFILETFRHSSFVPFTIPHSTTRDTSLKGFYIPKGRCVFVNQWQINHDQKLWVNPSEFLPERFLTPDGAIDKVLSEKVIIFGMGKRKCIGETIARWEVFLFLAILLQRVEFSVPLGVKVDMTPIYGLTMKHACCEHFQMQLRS
In words: Drug level treated with 5-((R)-4-((R)-3-Methylmorpholino)-5a,6,8,9-tetrahydro-5H-pyrimido[5',4':4,5]pyrrolo[2,1-c][1,4]oxazin-2-yl)pyrimidin-2-amine assessed as recombinant human CYP1A1-mediated compound formation incubated for 60 mins by LC/MS analysis. The following applies: recombinant enzyme, 1 h. The format is ADME. Put shortly: as §1

For `CC(C=O)N(CCO)c1nc(-c2cnc(N)nc2)nc2c1C[C@@H]1COCCN21` (some centres not stated), the Drug metabolism result on Cytochrome P450 1A2 and at Cytochrome P450 1A1 was “Metabolite_Detected” each time.
